Series [1] addresses T1, Mineralocorticoid receptor (Homo sapiens, UniProt P08235).
T1 sequence (P08235 whole entry): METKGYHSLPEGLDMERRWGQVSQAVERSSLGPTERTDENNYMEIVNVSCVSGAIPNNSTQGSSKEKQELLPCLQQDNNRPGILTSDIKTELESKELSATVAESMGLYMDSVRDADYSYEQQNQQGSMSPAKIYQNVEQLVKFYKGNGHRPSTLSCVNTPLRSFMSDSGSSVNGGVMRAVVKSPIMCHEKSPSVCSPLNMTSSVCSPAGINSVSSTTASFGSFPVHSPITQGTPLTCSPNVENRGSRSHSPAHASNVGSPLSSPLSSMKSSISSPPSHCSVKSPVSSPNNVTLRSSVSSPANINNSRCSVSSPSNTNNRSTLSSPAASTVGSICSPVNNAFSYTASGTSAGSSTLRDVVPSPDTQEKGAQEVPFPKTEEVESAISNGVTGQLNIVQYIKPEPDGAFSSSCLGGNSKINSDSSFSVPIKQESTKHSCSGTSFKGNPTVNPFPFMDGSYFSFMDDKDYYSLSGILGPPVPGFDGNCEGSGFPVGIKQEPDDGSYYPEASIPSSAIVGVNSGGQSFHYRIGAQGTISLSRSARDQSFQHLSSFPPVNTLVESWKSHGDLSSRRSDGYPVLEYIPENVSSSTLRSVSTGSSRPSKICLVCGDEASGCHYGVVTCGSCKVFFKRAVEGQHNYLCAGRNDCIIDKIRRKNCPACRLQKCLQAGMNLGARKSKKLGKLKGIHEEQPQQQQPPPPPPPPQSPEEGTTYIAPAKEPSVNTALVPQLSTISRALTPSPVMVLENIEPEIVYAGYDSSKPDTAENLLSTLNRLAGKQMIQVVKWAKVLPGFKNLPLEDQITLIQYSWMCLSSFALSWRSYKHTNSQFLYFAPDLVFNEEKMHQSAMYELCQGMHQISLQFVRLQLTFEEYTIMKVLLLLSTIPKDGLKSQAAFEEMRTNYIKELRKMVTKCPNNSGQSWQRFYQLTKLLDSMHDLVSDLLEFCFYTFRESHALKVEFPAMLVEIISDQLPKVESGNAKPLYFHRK
The series can be described thus: Agonist activity at human mineralocorticoid receptor expressed in human A549 cells by fluorescence polarization assay. It counts as functional, cell-based. (In fluorescence polarisation assays a small probe gives low polarisation when free and higher when bound to something large.)

The next series concerns Blood. As to the kind of experiment: Antiinflammatory activity in human whole blood assessed as inhibition of TNF-alpha-induced IL-8 production after overnight incubation by ELISA. It counts as functional, tissue-based. A general note: In an ELISA, binding on a coated surface is turned into a signal by an enzyme label.
Series [2] can be described thus: Cmax in Sprague-Dawley rat at 50 mg/kg, po. The series is classed as ADME, organism-based. Also noted: dose 50 mg/kg, route oral. Conditions: in vivo. The gist of the method: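 Male Sprague-Dawley rats received a single intravenous (1 mg/kg) or oral (10 or 50 mg/kg) dose. Plasma pharmacokinetic parameters were derived from these profiles.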
A short description of series [3]: Drug level in plasma of Sprague-Dawley rat at 30 mg/kg, po measured after 6 hrs. It counts as ADME, organism-based. Also noted: dose 30 mg/kg, route oral. Conditions: read-out: Drug uptake. The gist of the method:
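Plasma exposure was measured in Sprague-Dawley rats 6 h after a single oral dose of 30 mg/kg given in the carrageenan paw edema study.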

For another series, the target named is T2, Glucocorticoid receptor (Homo sapiens, UniProt P04150).
T2 sequence (P04150 whole entry): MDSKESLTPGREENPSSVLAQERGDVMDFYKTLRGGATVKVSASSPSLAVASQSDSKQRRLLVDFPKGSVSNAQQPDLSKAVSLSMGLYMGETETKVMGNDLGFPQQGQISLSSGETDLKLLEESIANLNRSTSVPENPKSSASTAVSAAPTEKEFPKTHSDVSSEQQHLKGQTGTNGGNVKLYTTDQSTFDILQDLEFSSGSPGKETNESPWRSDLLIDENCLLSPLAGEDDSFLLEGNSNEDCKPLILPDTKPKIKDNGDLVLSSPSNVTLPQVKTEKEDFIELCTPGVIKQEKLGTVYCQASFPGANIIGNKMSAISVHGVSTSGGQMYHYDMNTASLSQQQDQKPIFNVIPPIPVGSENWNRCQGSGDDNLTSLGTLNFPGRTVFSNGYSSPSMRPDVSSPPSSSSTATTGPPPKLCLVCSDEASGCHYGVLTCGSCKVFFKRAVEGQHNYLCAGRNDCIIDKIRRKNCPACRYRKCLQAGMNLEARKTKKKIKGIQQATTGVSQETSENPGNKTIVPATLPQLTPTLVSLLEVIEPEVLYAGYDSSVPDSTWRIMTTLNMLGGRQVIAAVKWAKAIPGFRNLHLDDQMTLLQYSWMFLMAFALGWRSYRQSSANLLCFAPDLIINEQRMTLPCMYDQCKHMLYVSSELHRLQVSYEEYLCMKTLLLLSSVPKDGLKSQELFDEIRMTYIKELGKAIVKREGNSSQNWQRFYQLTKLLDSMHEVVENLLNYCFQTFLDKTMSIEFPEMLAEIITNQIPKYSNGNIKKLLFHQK
As to the kind of experiment: Transactivation activity at GR-alpha in human NP1 Hela cells assessed as inhibition of GAL4-DBD after 20 hrs by luciferase reporter gene assay. The series is classed as cell-based.

The next series addresses T3, Androgen receptor (Homo sapiens, UniProt P10275).
T3 sequence (P10275 whole entry): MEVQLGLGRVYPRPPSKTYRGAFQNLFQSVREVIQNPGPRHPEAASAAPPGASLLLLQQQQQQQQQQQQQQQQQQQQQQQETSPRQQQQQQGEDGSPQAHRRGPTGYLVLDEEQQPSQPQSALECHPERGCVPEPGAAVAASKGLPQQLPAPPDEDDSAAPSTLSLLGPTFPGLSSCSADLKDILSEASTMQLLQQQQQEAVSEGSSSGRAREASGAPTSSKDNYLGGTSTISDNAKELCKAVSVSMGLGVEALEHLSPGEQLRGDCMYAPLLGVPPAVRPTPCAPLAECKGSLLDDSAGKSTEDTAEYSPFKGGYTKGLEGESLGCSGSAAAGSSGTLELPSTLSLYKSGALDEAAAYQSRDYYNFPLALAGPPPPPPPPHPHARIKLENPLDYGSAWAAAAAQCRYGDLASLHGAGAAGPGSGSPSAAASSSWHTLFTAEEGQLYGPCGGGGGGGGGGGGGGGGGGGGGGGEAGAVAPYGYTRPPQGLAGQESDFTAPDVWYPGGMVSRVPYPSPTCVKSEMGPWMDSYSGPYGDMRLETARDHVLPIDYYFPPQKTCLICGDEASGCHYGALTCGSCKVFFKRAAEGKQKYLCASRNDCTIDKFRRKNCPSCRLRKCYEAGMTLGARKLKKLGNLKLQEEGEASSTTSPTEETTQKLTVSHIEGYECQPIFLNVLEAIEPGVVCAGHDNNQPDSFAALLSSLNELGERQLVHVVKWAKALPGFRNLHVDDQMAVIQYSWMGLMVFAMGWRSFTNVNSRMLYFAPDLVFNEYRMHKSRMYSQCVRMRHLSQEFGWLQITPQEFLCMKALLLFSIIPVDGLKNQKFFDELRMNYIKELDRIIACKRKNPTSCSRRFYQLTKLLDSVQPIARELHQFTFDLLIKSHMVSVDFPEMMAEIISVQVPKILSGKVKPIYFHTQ
As to the kind of experiment: Displacement of fluorescently labeled ligand from androgen receptor by fluorescence polarization assay. The essentials:
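Binding was measured by fluorescence polarization competition between compound and a fluorescent ligand for full-length receptor or ligand-binding domain. Values are means of at least two experiments.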

By EC50 is commonly meant the midpoint of the concentration-response curve. As a reminder, the Cmax is the highest concentration seen after dosing. The Ki is a dissociation constant, usually derived from enzyme kinetics or from competition with a known ligand. Consider `CN(C)C(=O)c1ccc(-c2ccc3c(n2)Oc2ccccc2[C@H]3C(C)(C)C(=O)Nc2nncs2)cc1F`, for which the results for the EC50 (in series [1]; with Blood; on Glucocorticoid receptor) were more than 5 µM, 1470 nM and 143 nM, respectively. The Cmax in series [2] stood at 3210 ng/mL. Also, the concentration at 6 h in series [3] was 788 nM. In addition, the Ki on Androgen receptor was more than 5 µM.

Take `CCN(C)C(=O)c1ccc(-c2ccc3c(n2)Oc2ccccc2[C@@H]3C(C)(C)C(=O)Nc2nncs2)cc1F`: the EC50 was more than 5 µM in series [1], 532 nM in the series on Blood and 113 nM on Glucocorticoid receptor. Also, in series [2], the Cmax is 3080 ng/mL. The concentration at 6 h in series [3] stood at 1110 nM. The molecule further yielded a Ki on Androgen receptor of more than 5 µM.

The values are drawn from ChEMBL document CHEMBL1909630, “Azaxanthene based selective glucocorticoid receptor modulators: design, synthesis, and pharmacological evaluation of (S)-4-(5-(1-((1,3,4-thiadiazol-2-yl)amino)-2-methyl-1-oxopropan-2-yl)-5H-chromeno[2,3-b]pyridin-2-yl)-2-fluoro-N,N-dimethylbenzamide (BMS-776532) and its methylene homologue …” (J Med Chem, 2011).
